This is an account of results in ChEMBL document CHEMBL2169854, “New insight into the central benzodiazepine receptor-ligand interactions: design, synthesis, biological evaluation, and molecular modeling of 3-substituted 6-phenyl-4H-imidazo[1,5-a][1,4]benzodiazepines and related compounds” (J Med Chem, 2011).

Activity calls are given as the source filed them. The calls are words filed in the database; no cut-off is given here.

What is called Ki is a measure of affinity in units of concentration, obtained from inhibition or displacement. Read a low Ki as higher affinity.

A short description of test [1]: Displacement of [3H]flumazenil from central benzodiazepine receptor in bovine cortical membrane after 90 mins by beta liquid scintillation counting. The test is classed as cell membranes, Bos taurus. The essentials: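 At least six concentrations spanning 3 log units were tested in 2% DMSO. Ki was obtained by Cheng–Prusoff (Kd 0.85 nM bovine, 0.91 nM human), mean of three determinations.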
On the technique in general: Displacement assays read how much labelled ligand stays bound in the presence of the test substance.

The species named for test [2] is Rattus norvegicus. The experiment in a line: Antagonist activity at central benzodiazepine receptor in Sprague-Dawley rat cerebrocortical synaptoneurosomes assessed as effect on GABA-induced [36]chloride ion flow after 10 seconds by beta liquid scintillation counting. Type of test: functional. In outline: (§1)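 Cerebral cortex from male Sprague-Dawley rats was homogenised and filtered, and synaptoneurosomes were washed in HEPES pH 7 buffer (145 mM NaCl, 5 mM KCl, 5 mM MgCl2, 1 mM CaCl2, 10 mM glucose). Aliquots of 1.5–2 mg protein were preincubated 10 min at 30 C. Drug was added with 0.2 μCi 36Cl−, uptake was stopped at 10 s, and filter-bound radioactivity was counted by scintillation.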

The target in test [3] is T1, GABA-A receptor; alpha-1/beta-2/gamma-2 (Homo sapiens) (UniProt P14867+P47870+P18507). The experiment in a line: Antagonist at human recombinant GABA-A alpha1beta2gamma2L receptor expressed in Xenopus laevis oocytes assessed as blockade of diazepam-induced potentiation of GABA-induced chloride current at 10 uM incubated 60 seconds before addition of GABA measured after 30 seconds at holding potential -70 mV by two-microelectrode voltage clamp technique. Type of test: functional, cell-based. The settings on record: Oocyte. In outline: (§2)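 Oocytes expressing human α1β2γ2L, α2β1γ2L or α5β2γ2L receptors were clamped at −70 mV. Compound at 10 μM was tested against the enhancement of the GABA EC10 response by 1.0 μM diazepam, with 60 s preapplication and 30 s coapplication. The response was expressed as percent potentiation, from 2–3 oocytes.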

In test [4] the target is T2, GABA A receptor alpha-1/beta-1/gamma-2 (Homo sapiens) (UniProt P14867+P18507+P18505). The experiment in a line: Modulation of human recombinant GABA-A alpha1beta1gamma2L receptor expressed in Xenopus laevis oocytes assessed as effect on GABA-induced chloride current at 10 uM incubated 60 seconds before addition of GABA measured after 30 seconds at holding potential -70 mV by two-microelectrode voltage clamp technique relative to control. The test is classed as cell-based. The conditions noted are these: Oocyte.

In test [5] the target is T1, GABA-A receptor; alpha-1/beta-2/gamma-2 (Homo sapiens). The experiment in a line: Modulation of human recombinant GABA-A alpha1beta2gamma2L receptor expressed in Xenopus laevis oocytes assessed as effect on GABA-induced chloride current at 1 uM incubated 60 seconds before addition of GABA measured after 30 seconds at holding potential -70 mV by two-microelectrode voltage clamp technique relative to control. The conditions noted are these: Oocyte. The test is classed as cell-based.

The test system of test [6] is Oocyte. The test can be described thus: Antagonist at human recombinant GABA-A alpha5beta2gamma2L receptor expressed in Xenopus laevis oocytes assessed as blockade of diazepam-induced potentiation of GABA-induced chloride current at 10 uM incubated 60 seconds before addition of GABA measured after 30 seconds at holding potential -70 mV by two-microelectrode voltage clamp technique. The test is classed as functional, cell-based. The essentials:
as §2

In test [7] the target is T2, GABA A receptor alpha-1/beta-1/gamma-2 (Homo sapiens). The test can be described thus: Modulation of human recombinant GABA-A alpha1beta1gamma2L receptor expressed in Xenopus laevis oocytes assessed as effect on GABA-induced chloride current at 1 uM incubated 60 seconds before addition of GABA measured after 30 seconds at holding potential -70 mV by two-microelectrode voltage clamp technique relative to control. The test is classed as cell-based. The conditions noted are these: Oocyte.

In test [8] the test system is Oocyte. The test can be described thus: Modulation of human recombinant GABA-A alpha5beta2gamma2L receptor expressed in Xenopus laevis oocytes assessed as effect on GABA-induced chloride current at 10 uM incubated 60 seconds before addition of GABA measured after 30 seconds at holding potential -70 mV by two-microelectrode voltage clamp technique relative to control. The test is classed as cell-based.

Test [9] has as its system Oocyte. The experiment in a line: Modulation of human recombinant GABA-A alpha5beta2gamma2L receptor expressed in Xenopus laevis oocytes assessed as effect on GABA-induced chloride current at 1 uM incubated 60 seconds before addition of GABA measured after 30 seconds at holding potential -70 mV by two-microelectrode voltage clamp technique relative to control. The test is classed as cell-based.

Test [10] concerns the target T1, GABA-A receptor; alpha-1/beta-2/gamma-2 (Homo sapiens). The test can be described thus: Modulation of human recombinant GABA-A alpha1beta2gamma2L receptor expressed in Xenopus laevis oocytes assessed as effect on GABA-induced chloride current at 10 uM incubated 60 seconds before addition of GABA measured after 30 seconds at holding potential -70 mV by two-microelectrode voltage clamp technique relative to control. The test is classed as cell-based. The settings on record: Oocyte.

Test [11] has as its target T2, GABA A receptor alpha-1/beta-1/gamma-2 (Homo sapiens). The test can be described thus: Antagonist at human recombinant GABA-A alpha1beta1gamma2L receptor expressed in Xenopus laevis oocytes assessed as blockade of diazepam-induced potentiation of GABA-induced chloride current at 10 uM incubated 60 seconds before addition of GABA measured after 30 seconds at holding potential -70 mV by two-microelectrode voltage clamp technique. The test is classed as functional, cell-based. The conditions noted are these: Oocyte.

The species named for test [12] is Bos taurus. The experiment in a line: Ratio of Ki for central benzodiazepine receptor in bovine cortical membrane to Ki for central benzodiazepine receptor in bovine cortical membrane in presence of 50 uM GABA. Type of test: cell membranes.
Test [13] is described as follows: Displacement of [3H]flumazenil from central benzodiazepine receptor in human cortical membrane after 90 mins by beta liquid scintillation counting. The test is classed as cell membranes.
Test [14] is filed under the species Homo sapiens. The test can be described thus: Ratio of Ki for central benzodiazepine receptor in human cortical membrane to Ki for central benzodiazepine receptor in human cortical membrane in presence of 50 uM GABA. Type of test: cell membranes.
The target in test [15] is T1, GABA-A receptor; alpha-1/beta-2/gamma-2 (Homo sapiens). The experiment in a line: Modulation of human recombinant GABA-A alpha1beta2gamma2L receptor expressed in Xenopus laevis oocytes assessed as effect on GABA-induced chloride current at 0.1 uM incubated 60 seconds before addition of GABA measured after 30 seconds at holding potential -70 mV by two-microelectrode voltage clamp technique relative to control. The test is classed as cell-based. The settings on record: Oocyte.

Test [16] has the same target. The test can be described thus: Modulation of human recombinant GABA-A alpha1beta2gamma2L receptor expressed in Xenopus laevis oocytes assessed as effect on GABA-induced chloride current at 0.01 uM incubated 60 seconds before addition of GABA measured after 30 seconds at holding potential -70 mV by two-microelectrode voltage clamp technique relative to control. Type of test: cell-based. The conditions noted are these: Oocyte.

For test [17], the system named is Mus musculus. The test can be described thus: Anxiolytic effect in mouse assessed as increase in time spent in light compartment at 1 mg/kg, ip by light/dark box test. The test is classed as functional, organism-based. Set-up: dose 1 mg/kg. The essentials: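 Male mice were used. Compound was given orally as a suspension in 1% CMC; diazepam was given ip in saline; volume 10 mL/kg. Each mouse was placed in the lit side of a two-compartment light/dark box and observed for 5 min, scoring time in the light and transfers. Groups were compared by ANOVA with Fisher PLSD.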

For test [18], the system named is Mus musculus. The test can be described thus: Myorelaxant activity in mouse assessed as motor coordination measuring number of falls at 1 mg/kg, ip measured for 30 seconds after 45 mins of compound administration by rotarod test. The test is classed as functional, organism-based. Set-up: dose 1 mg/kg. (In general: Falling from the rotarod earlier than controls is read as motor impairment.)

The species entered for test [19] is Rattus norvegicus. The experiment in a line: Agonist activity at central benzodiazepine receptor in Sprague-Dawley rat cerebrocortical synaptoneurosomes assessed as increase in GABA-induced [36]chloride ion flow after 10 seconds by beta liquid scintillation counting. The test is classed as functional. In outline:
as §1

`CCOC(=O)c1ncn2c1CN(C)C(=O)c1cc(F)ccc1-2` [FLUMAZENIL]: in [1], the inhibition constant (Ki) stood at 0.0019 µM. Also, the outcome in test [2] was Active.

In the case of `CCOC(=O)c1ncn2c1CN=C(c1cccc([N+](=O)[O-])c1)c1cc(F)ccc1-2`, the result in [3], in test [6] and in test [11] was Active. The Activity is -3.3% in test [4]; 14% in test [5]; 10% in [7]; -2.5% in test [8]; 27% in test [9]; -24% in test [10].

Regarding `NC(=O)c1ncn2c1CN=C(c1ccc(Cl)cc1)c1cc(Cl)ccc1-2`, in test [1], the Ki is > 10 µM.

With `CCOC(=O)c1ncn2c1CN=C(c1cccc3ccccc13)c1cc(Cl)ccc1-2`, the Ki in test [1] came out at 0.186 µM; in [13], 0.216 µM. In addition, the Ratio Ki in test [12] came out at 1.3.

As to `CNC(=O)c1ncn2c1CN=C(c1ccc(Cl)cc1)c1cc(Cl)ccc1-2`, the Ki in [1] was > 10 µM.

As to `CCOC(=O)c1ncn2c1CN=C(c1ccc(OC)cc1)c1cc(Cl)ccc1-2`, the Ki in test [1] came to 0.21 µM; in test [13], 0.227 µM.

As for `CCOC(=O)c1ncn2c1CN=C(c1ccc(Cl)cc1)c1ccc3ccccc3c1-2`, in [1], the Ki was > 10 µM.

On to `CCOC(=O)c1ncn2c1CN=C(c1ccc(F)cc1)c1ccccc1-2`, for which the Ki came out at 0.0115 µM in [1] and 0.0208 µM in test [13]. The Ratio Ki in test [12] came to 0.77; in test [14], 0.96. Also, the result in [2] was Active.

As for `N#Cc1ncn2c1CN=C(c1ccc(Cl)cc1)c1cc(Cl)ccc1-2`, the Ki in test [1] is 1.65 µM.

For the compound `CCOC(=O)c1ncn2c1CN=C(c1ccc(Cl)cc1)c1ccccc1-2`, the inhibition constant Ki was found to be 0.0127 µM in [1] and 0.0225 µM in [13]. Besides, the Ratio Ki in test [12] stood at 0.84; in [14], 0.87. Further, the result in [3], in test [6], in test [2] and in test [11] was Active. Moreover, the Activity in test [4] is -18%; in test [5], 3.6%; in [7] it was -7%; in test [8] it was 0%; in test [9], -0.5%; in test [10], 6.3%. The Activity stood at 1% in test [15] and 13% in test [16].

In test [1], `CC(C)(C)OC(=O)c1ncn2c1CN=C(c1ccc(Cl)cc1)c1cc(Cl)ccc1-2` showed a Ki of 1.3 µM.

Take `CN1C(=O)CN=C(c2ccccc2)c2cc(Cl)ccc21`: the result in [17] and in test [18] was Active.

As to `CCOC(=O)c1ncn2c1CN=C(c1ccc(C)cc1)c1cc(Cl)ccc1-2`, the Ki stood at 0.199 µM in [1] and 0.178 µM in test [13]. The Ratio Ki in [12] is 1.05.

In turn, `O=C1OCCC2N=C(c3ccccc3)c3ccccc3-n3cnc1c32` (stereo unspecified) came in with a Ki in test [1] of 0.283 µM. Further, the Ratio Ki in test [12] was 0.95.

Turning to `CCOC(=O)c1ncn2c1CN=C(c1ccc(OC)cc1)c1ccccc1-2`, the Ki was determined as 0.11 µM in [1] and 0.12 µM in test [13]. In test [12], the Ratio Ki was 0.78.

Consider `CCOC(=O)c1ncn2c1C(C)N=C(c1ccccc1)c1ccccc1-2` (stereo unspecified), for which the figures for the Ki in [1] and in test [13] were 0.453 µM and 0.75 µM, respectively. The Ratio Ki in test [12] turned out to be 1.3.

Consider `CN1C(=O)CN=C(c2ccccc2F)c2cc([N+](=O)[O-])ccc21` [FLUNITRAZEPAM], for which the inhibition constant Ki in test [1] stood at 0.00517 µM; in [13], 0.0065 µM. Moreover, the Ratio Ki was found to be 1.68 in [12] and 1.6 in test [14]. Besides, in test [19], the result was Active.

In the case of `Clc1ccc(C2=NCc3c(-c4nnn[nH]4)ncn3-c3ccc(Cl)cc32)cc1`, the Ki in test [1] was > 10 µM.

Consider `CCOC(=O)c1ncn2c1C(C)N=C(c1ccc(F)cc1)c1cc(F)ccc1-2` (stereo unspecified), for which the inhibition constant (Ki) in test [1] worked out at 0.51 µM; in [13], 0.55 µM. In addition, the Ratio Ki in test [12] came to 1.19.

As to `CCOC(=O)c1ncn2c1CN=C(c1ccc(Cl)cc1)c1cc(Cl)ccc1-2`, the Ki came out at 0.236 µM in test [1] and 0.21 µM in [13]. The Ratio Ki in [12] was determined as 1.3.

With `CCOC(=O)c1ncn2c1CN=C(c1ccc(F)cc1)c1cc(Cl)ccc1-2`, the Ki in [1] is 0.188 µM; in test [13] it was 0.212 µM. The Ratio Ki in test [12] is 1.25.

Turning to `CN(C)C(=O)c1ncn2c1CN=C(c1ccc(Cl)cc1)c1cc(Cl)ccc1-2`, the Ki in test [1] is > 10 µM.

For `CCOC(=O)c1ncn2c1CN=C(c1cccc([N+](=O)[O-])c1)c1cc(Cl)ccc1-2`, the values for the Ki in test [1] and in [13] were 0.0017 µM and 0.0023 µM, respectively. Besides, the Ratio Ki in test [12] was found to be 0.99; in [14], 0.98. In addition, the outcome in [2] was Active.
